ChEMBL document CHEMBL1126984, “o-phenylphenols: potent and orally active leukotriene B4 receptor antagonists” (J Med Chem, 1993)

Experiments:
Cavia porcellus [1] = experiment: In vivo antagonistic activity against LTB4 induced airway obstruction in guinea pig following oral administration; assay type: functional
Summary of the method: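 Guinea pigs dosed orally 2 h before a 3.0 µg/kg iv LTB4 challenge. Animals killed 1 min after challenge. Excised lung gas volume (ELGV) measured as the index of airway obstruction severity. Means ± SEM, 3-14 guinea pigs per group.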

Cavia porcellus [2] = experiment: In vivo antagonistic activity against LTB4 induced airway obstruction in guinea pig following intravenous administration; assay type: functional
Summary of the method: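 Guinea pigs dosed intravenously 5 min before a 3.0 µg/kg iv LTB4 challenge. Animals killed 1 min after challenge. Excised lung gas volume (ELGV) measured as the index of airway obstruction severity. Means ± SEM, 3-14 guinea pigs per group; ED50 in mg/kg.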

Cavia porcellus [3] = species on record: Cavia porcellus; experiment: Inhibition of LTB4-induced contraction of guinea pig lung parenchyma strips; assay type: functional
Leukotriene B4 receptor [4] = biological target: T1, Leukotriene B4 receptor (Homo sapiens, UniProt Q9NPC1+Q15722); experiment: Inhibition of [3H]LTB4 receptor binding in human neutrophils; assay type: protein assay
[5] = biological target: Leukotriene B4 receptor (Cavia porcellus); experiment: Inhibition of [3H]LTB4 receptor binding in guinea pig lung membrane
Leukotriene B4 receptor [6] = biological target: T1, Leukotriene B4 receptor; experiment: Inhibition of LTB4-induced human neutrophil CD11b/CD18 integrin up-regulation; assay type: functional

Row | Compound | IC50 (Leukotriene B4 receptor [4]) [nM] | Ki [5] [nM] | IC50 (Leukotriene B4 receptor [6]) [nM] | ED50 (Cavia porcellus [1]) [mg/kg] | ED50 (Cavia porcellus [2]) [mg/kg] | pKB (Cavia porcellus [3])
1 | CCc1cc(-c2ccccc2)c(O)cc1OCCCCCC(C)(C)c1nn[n-]n1.[Na+] |  |  |  | 0.7 | 0.05 | 8.3
2 | CCc1cc(-c2ccc(F)cc2)c(O)cc1OCCCCCC(C)(C)c1nn[n-]n1.[Na+] |  |  |  | 0.56 | 0.03 | 8.3
3 | CCc1cc(C(C)=O)c(O)cc1OCCCCCC(C)(C)c1nn[n-]n1.[Na+] |  |  |  |  |  | 6.7
4 | CCOc1cc(CC)c(OCCCCCC(C)(C)c2nn[n-]n2)cc1O.[Na+] |  |  |  |  |  | 6.6

Continued, in another order:

Row | IC50 (Leukotriene B4 receptor [4]) [nM] | Ki [5] [nM] | IC50 (Leukotriene B4 receptor [6]) [nM] | Compound | ED50 (Cavia porcellus [1]) [mg/kg] | ED50 (Cavia porcellus [2]) [mg/kg] | pKB (Cavia porcellus [3])
5 | 33.2 | 76.9 |  | CCc1cc(-c2cccc(C(F)(F)F)c2)c(O)cc1OCCCCCC(C)(C)c1nn[n-]n1.[Na+] |  |  | 
6 | 453 | 196 |  | CCc1cc(-c2ccccn2)c(O)cc1OCCCCCC(C)(C)c1nn[n-]n1.[Na+] |  |  | 
7 | 15.8 | 85.9 |  | CCc1cc(-c2ccc(N(C)C)cc2)c(O)cc1OCCCCCC(C)(C)c1nn[n-]n1.[Na+] |  |  | 
8 | 9.3 | 14.2 | 161 | CCCc1cc(CC)c(OCCCCCC(C)(C)c2nn[n-]n2)cc1O.[Na+] |  |  | 7.6
